Columns and labels:
[1] = tested on: Mycobacterium tuberculosis; experiment: Binding affinity to Mycobacterium tuberculosis CitA R153ZM mutant expressed in Escherichia coli cells assessed as change in melting temperature by thermal shift assay
Procedure, shortened: (§1)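 Thermal shift used 25 μM purified protein in 50 mM Tris pH 8.0 with 2 mM ligand (sodium pyruvate, OAA, or both), plus Protein Thermal Shift dye at 2X final. ΔTm was taken from the melt-curve derivative relative to protein without ligand.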

[2] = tested on: Mycobacterium tuberculosis; experiment: Binding affinity to Mycobacterium tuberculosis CitA R153M mutant expressed in Escherichia coli cells assessed as Vmax by Michaelis-Menten analysis
Procedure, shortened: (§2)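 His-tagged CitA (wild type or variant) was expressed in E. coli, purified by cobalt affinity and size exclusion, then dialysed against 20 mM Tris pH 8.0. Activity was measured by DTNB (300 μM) thiol detection of released CoA at 412 nm, with OAA and AcCoA substrates and 10 nM enzyme, in 50 mM Tris pH 8.0 at 25 °C. A no-enzyme control was run. Triplicate runs were fitted to Michaelis–Menten.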

[3] = tested on: Mycobacterium tuberculosis; experiment: Binding affinity to Mycobacterium tuberculosis CitA R153M mutant expressed in Escherichia coli cells assessed as catalytic constant by Michaelis-Menten analysis; procedure, shortened: as §2
[4] = tested on: Mycobacterium tuberculosis; experiment: Binding affinity to Mycobacterium tuberculosis CitA R149E mutant expressed in Escherichia coli cells assessed as apparent Km by Michaelis-Menten analysis; procedure, shortened: as §2
[5] = tested on: Mycobacterium tuberculosis; experiment: Binding affinity to Mycobacterium tuberculosis CitA R149E mutant expressed in Escherichia coli cells assessed as Vmax by Michaelis-Menten analysis; procedure, shortened: as §2
[6] = tested on: Mycobacterium tuberculosis; experiment: Binding affinity to Mycobacterium tuberculosis CitA R153M mutant expressed in Escherichia coli cells assessed as apparent Km by Michaelis-Menten analysis; procedure, shortened: as §2
[7] = tested on: Mycobacterium tuberculosis; experiment: Binding affinity to Mycobacterium tuberculosis CitA R149E mutant expressed in Escherichia coli cells assessed as change in melting temperature by thermal shift assay; procedure, shortened: as §1
[8] = tested on: Mycobacterium tuberculosis; experiment: Binding affinity to Mycobacterium tuberculosis CitA R153M mutant expressed in Escherichia coli cells assessed as Kcat/Km by Michaelis-Menten analysis; procedure, shortened: as §2
[9] = tested on: Mycobacterium tuberculosis; experiment: Binding affinity to Mycobacterium tuberculosis CitA R149E mutant expressed in Escherichia coli cells assessed as change in melting temperature in presence of pyruvate by thermal shift assay; procedure, shortened: as §1
[10] = tested on: Mycobacterium tuberculosis; experiment: Binding affinity to Mycobacterium tuberculosis CitA R149E mutant expressed in Escherichia coli cells assessed as catalytic constant by Michaelis-Menten analysis; procedure, shortened: as §2
[11] = tested on: Mycobacterium tuberculosis; experiment: Binding affinity to Mycobacterium tuberculosis CitA R153ZM mutant expressed in Escherichia coli cells assessed as change in melting temperature in presence of pyruvate by thermal shift assay; procedure, shortened: as §1
[12] = tested on: Mycobacterium tuberculosis; experiment: Binding affinity to Mycobacterium tuberculosis CitA R149E mutant expressed in Escherichia coli cells assessed as Kcat/Km by Michaelis-Menten analysis; procedure, shortened: as §2
[13] = tested on: Mycobacterium tuberculosis; experiment: Binding affinity to Mycobacterium tuberculosis CitA R153ZM mutant expressed in Escherichia coli cells assessed as change in melting temperature in presence of oxaloacetate by thermal shift assay; procedure, shortened: as §1
[14] = tested on: Mycobacterium tuberculosis; experiment: Binding affinity to Mycobacterium tuberculosis CitA R149E mutant expressed in Escherichia coli cells assessed as change in melting temperature in presence of oxaloacetate by thermal shift assay; procedure, shortened: as §1

Structure (SMILES) | ΔTm [1] | Vmax [2] | kcat [3] | Km [4] | Vmax [5] | Km [6] | ΔTm [7] | kcat/Km [8] | ΔTm [9] | kcat [10] | ΔTm [11] | kcat/Km [12] | ΔTm [13] | ΔTm [14]
O=C(O)CC(=O)C(=O)O | 14.3 °C | 2 µM/min | 3.3 s⁻¹ | 11.7 µM | 2.8 µM/min | 3.2 µM | 10.8 °C | 1.05e+06 M⁻¹ s⁻¹ | 10.7 °C | 4.68 s⁻¹ | 14.3 °C | 400000 M⁻¹ s⁻¹ |  | 
CC(=O)C(=O)O | 0.51 °C |  |  |  |  |  | 0.47 °C |  |  |  |  |  | 14.3 °C | 10.7 °C
